The test system of assay [1] is Nucleic Acid. The assay is described as follows: In vitro binding of [3H]HC to calf thymus DNA after precipitation with alcohol and TCA was measured after 4 day. Format: nucleic-acid assay. The following applies: Bos taurus. The essentials: (§1)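 0.02 µCi of 3H-labelled drug was added to 50 µg calf thymus DNA in 20 µL of 0.1 M citrate-phosphate buffer, pH 7. Incubated 1.5 h at 37 °C in the dark, diluted to 0.1 mL saline and dialyzed against saline at 4 °C for up to 4 days. Duplicate 10 µL samples taken from inside the bags at intervals were counted directly, or after TCA precipitation.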

For assay [2], the system named is Schistosoma mansoni. Briefly: Day 50% survival of worms in culture of HC sensitive Schistosoma mansoni. In kind it is functional.
Assay [3] relates to HeLa. The assay is described as follows: Incorporation of [3H]uridine in HeLa cells after 2x10e-5 M HC measured as as TCA precipitable radioactivity compared with non treated controls. The following applies: Homo sapiens.
Assay [4] has as its system HeLa. Briefly: Incorporation of 10e-5 M [3H]uridine in HeLa cells in absence of HC measured as as TCA precipitable radioactivity compared with non treated controls. Format: functional, cell-based. The following applies: Homo sapiens. An outline of the steps:
(§2)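 HeLa cells (10^6 per duplicate tube) were exposed to drug for 1 h, washed three times with medium, then held 2 h in drug-free medium. [3H]uridine was added for 1 h. Cells were precipitated with 10% TCA, and precipitates were filter-collected and counted. Values are % TCA-precipitable radioactivity versus untreated controls.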

Assay [5] concerns HeLa. The assay is described as follows: Incorporation of 10e-5 M [3H]uridine in HeLa cells in presence of HC measured as as TCA precipitable radioactivity compared with non treated controls. In kind it is functional, cell-based. The following applies: Homo sapiens. The essentials:
(§3)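 HeLa cells (10^6 per duplicate tube) were incubated 1 h with drug. [3H]uridine was then added and incubation continued 1 h with drug present. Cells were washed with cold saline and precipitated with 10% TCA. Precipitates were collected on glass filters, TCA-washed and counted. Values are % TCA-precipitable radioactivity versus untreated controls.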

Assay [6] concerns Nucleic Acid. Briefly: In vitro binding of [3H]HC to calf thymus DNA was measured after 3 days. In kind it is nucleic-acid assay. The following applies: Bos taurus. An outline of the steps:
as §1

For assay [7], the system named is Mus musculus. Briefly: In vivo antitumor activity against p-388 lymphocytic leukemia in mice at 60 mg/kg. Format: functional. An outline of the steps: (§4)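 Murine P388 lymphocytic leukemia model tested by the National Cancer Institute. Compound given once daily for 9 days; activity expressed as T/C.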
The subject of assay [8] is Schistosoma mansoni. Briefly: Incorporation of 1.4 M*10e6 [3H]uridine in hycanthone(HC) sensitive Schistosoma mansoni. Format: functional.
Assay [9] relates to Nucleic Acid. The assay is described as follows: In vitro binding of [3H]HC to calf thymus DNA after precipitation with alcohol and TCA was measured after 2 day. In kind it is nucleic-acid assay. The following applies: Bos taurus. An outline of the steps:
as §1

In assay [10] the test system is Nucleic Acid. The assay is described as follows: Binding of 1x 10e-5 M [3H]HC to HeLa DNA. The following applies: Homo sapiens. In kind it is nucleic-acid assay. An outline of the steps:
(§5)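 HeLa cells exposed 1 h to [3H]-labelled drug, washed three times with saline, then held 30 min at 37 °C in drug-free medium. After a 2 h digestion at 37 °C, crude DNA was ethanol-precipitated, purified on a CsCl density gradient, dialyzed and reprecipitated. DNA was quantified by A260. An aliquot was treated with DNase, and DNase-sensitive radioactivity was expressed as drug molecules per base pair.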

Assay [11] is described as follows: Total radioactivity of [3H]HC was evaluated after 2 hr. In kind it is functional. An outline of the steps: (§6)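 3H-labelled drug (0.02 µCi) was mixed with 50 µg calf thymus DNA in 0.1 M citrate-phosphate buffer, pH 7, and incubated in the dark for 1.5 h at 37 °C. The mix was diluted in saline and dialysed against saline at 4 °C. Duplicate samples drawn from inside the bags at intervals up to 4 days were counted directly.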

For assay [12], the system named is Nucleic Acid. The assay is described as follows: Binding of 5x 10e-4 M [3H]HC to HeLa DNA. In kind it is nucleic-acid assay. The following applies: Homo sapiens. An outline of the steps:
as §5

Assay [13] deals with Nucleic Acid. Briefly: In vitro binding of [3H]HC to calf thymus DNA after precipitation with alcohol and TCA was measured. In kind it is nucleic-acid assay. The following applies: Bos taurus. An outline of the steps:
as §1

Assay [14] concerns Schistosoma mansoni. The assay is described as follows: Day 50% survival of worms in culture of HC resistant Schistosoma mansoni. In kind it is functional. An outline of the steps: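 Adult HC-resistant S. mansoni were exposed in vitro and kept in culture. The value is the day by which 50% of worms were dead. Cultures were ended at different times in different experiments. Concentrations are given in M × 10^6.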

Assay [15] in a line: Total radioactivity of [3H]HC was evaluated after 2 hours. Format: functional. The essentials: as §6
For assay [16], the system named is Nucleic Acid. The assay is described as follows: In vitro binding of [3H]HC to calf thymus DNA after precipitation with alcohol and TCA was measured after 2 hours. In kind it is nucleic-acid assay. The following applies: Bos taurus. The essentials:
as §1

In assay [17] the test system is Nucleic Acid. Briefly: In vitro binding of [3H]HC to calf thymus DNA. The following applies: Bos taurus. Format: nucleic-acid assay. An outline of the steps:
as §1

The test system of assay [18] is HeLa. Briefly: Incorporation of 2*10e-5 M [3H]uridine in HeLa cells in presence of HC measured as as TCA precipitable radioactivity compared with non treated controls. Format: functional, cell-based. The following applies: Homo sapiens. An outline of the steps: as §3
Assay [19] is described as follows: (§7) Total radioactivity of [3H]HC was evaluated after 3 days. In kind it is functional. The essentials:
as §6

In assay [20] the test system is Nucleic Acid. Briefly: Binding of 1x 10e-4 M [3H]HC to HeLa DNA. In kind it is nucleic-acid assay. The following applies: Homo sapiens. The essentials: as §5
The subject of assay [21] is Schistosoma mansoni. The assay is described as follows: Incorporation of 0.7 M *10e6 [3H]uridine in hycanthone(HC) sensitive Schistosoma mansoni. Format: functional.
Assay [22] relates to Nucleic Acid. Briefly: In vitro binding of [3H]HC to calf thymus DNA was measured after 2 days. The following applies: Bos taurus. Format: nucleic-acid assay. The essentials: as §1
Assay [23] has as its system Nucleic Acid. The assay is described as follows: In vitro binding of [3H]-HC to calf thymus DNA after precipitation with alcohol and TCA was measured after 3 days. In kind it is nucleic-acid assay. The following applies: Bos taurus. An outline of the steps: as §1
Assay [24] has as its system Nucleic Acid. The assay is described as follows: In vitro binding of [3H]HC to calf thymus DNA was measured after 4 day. Format: nucleic-acid assay. The following applies: Bos taurus. The essentials: as §1
Assay [25] has as its system Nucleic Acid. Briefly: In vitro binding of [3H]HC to calf thymus DNA after precipitation with alcohol and TCA was measured after 1 day. Format: nucleic-acid assay. The following applies: Bos taurus. The essentials: as §1
Assay [26] relates to Schistosoma mansoni. The assay is described as follows: Incorporation of 1.4 M*10e6 [3H]uridine in hycanthone(HC) resistant Schistosoma mansoni. In kind it is functional. An outline of the steps:
(§8)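 Adult HC-resistant S. mansoni were treated in vitro, and [3H]uridine incorporation by the worms was measured. Values are % of control. Concentrations are given in M × 10^6.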

Assay [27] is described as follows: as §7. Format: functional. The essentials: as §6
This is another data set of the same source.

Assay [28] relates to Nucleic Acid. The assay is described as follows: In vitro binding of [3H]HC to calf thymus DNA was measured after 1 day. Format: nucleic-acid assay. The following applies: Bos taurus. The essentials:
as §1

The subject of assay [29] is Nucleic Acid. Briefly: In vitro binding of [3H]HC to calf thymus DNA was measured after 2 hours. In kind it is nucleic-acid assay. The following applies: Bos taurus. An outline of the steps: as §1
In assay [30] the test system is HeLa. Briefly: Incorporation of 2*10e-5 M [3H]-uridine in HeLa cells in absence of HC measured as as TCA precipitable radioactivity compared with non treated controls. Format: functional, cell-based. The following applies: Homo sapiens. The essentials:
as §2

Assay [31] relates to Mus musculus. Briefly: In vivo antitumor activity against p-388 lymphocytic leukemia in mice at 1.5 mg/kg. In kind it is functional. An outline of the steps: as §4
Assay [32] relates to Mus musculus. The assay is described as follows: In vivo antitumor activity against p-388 lymphocytic leukemia in mice at 6.25 mg/kg. Format: functional. The essentials: as §4
Assay [33] has as its system Mus musculus. The assay is described as follows: In vivo antitumor activity against p-388 lymphocytic leukemia in mice at 12.5 mg/kg. Format: functional. The essentials: as §4
For assay [34], the system named is Mus musculus. Briefly: In vivo antitumor activity against p-388 lymphocytic leukemia in mice at 3.12 mg/kg. Format: functional. The essentials: as §4
The subject of assay [35] is Schistosoma mansoni. Briefly: Incorporation of 5.5 M*10e6 [3H]uridine in hycanthone(HC) resistant Schistosoma mansoni. In kind it is functional. An outline of the steps:
as §8

The test system of assay [36] is Schistosoma mansoni. Briefly: Incorporation of 1.1 M *10e6 [3H]uridine in hycanthone(HC) sensitive Schistosoma mansoni. Format: functional.
The test system of assay [37] is Schistosoma mansoni. The assay is described as follows: Incorporation of 1.1 M *10e6 [3H]uridine in hycanthone(HC) resistant Schistosoma mansoni. In kind it is functional. An outline of the steps:
as §8

The subject of assay [38] is Mus musculus. The assay is described as follows: In vivo antitumor activity against p-388 lymphocytic leukemia in mice at 1.50 mg/kg. Format: functional. The following applies: dose 1.5 mg/kg. The essentials:
as §4

Assay [39] relates to Schistosoma mansoni. Briefly: Incorporation of 5.5 M*10e6 [3H]uridine in hycanthone(HC) sensitive Schistosoma mansoni. Format: functional.

Where “and” joins values, the source holds several entries; their conditions need not be identical. Identical values can stand only once. Bounds are passed on as bounds.

Consider `CCN(CC)CCNc1ccc(CO)c2sc3ccccc3c(=O)c12` [HYCANTHONE], for which the Radioactivity in assay [1] is 200 c.p.m; in assay [3] it was 68%; in assay [4], 88%; in assay [5], 32%; in assay [6] it was 1600 c.p.m; in assay [9] it was 275 c.p.m. Besides, the Radioactivity in [11] came out at 100 c.p.m; in assay [13] it was 350 c.p.m; in assay [15], 20500 c.p.m; in assay [16], 430 c.p.m; in [17], 235000 c.p.m; in assay [18], 37%. Besides, the Radioactivity was 62 c.p.m in [19]; 2300 c.p.m in assay [22]; 265 c.p.m in [23]; 1100 c.p.m in assay [24]; 330 c.p.m in assay [25]; 700 c.p.m in assay [27]. Also, the Radioactivity in assay [28] amounted to 3460 c.p.m; in [29] it was 50000 c.p.m; in [30], 68%. Moreover, the Effect was 7 days in assay [2] and above 12 days in assay [14]. This compound also returned a T/C in assay [7] of 165. Further, the Control in assay [8] is reported as 30%; in [21] it was 20%; in [26], 98%. In addition, the Drug mol/base pair is below 4e-08 in [10], 7e-07 in [12] and below 4e-08 in assay [20].
With `CNC(=O)OCc1ccc(NCCN(C)C)c2c(=O)c3cc(O)ccc3sc12`, the T/C was found to be 134 in assay [31], 127 in [32], 112 in assay [33] and 130 in assay [34].
`CCCNC(=O)OCc1ccc(NCCN(CC)CC)c2c(=O)c3ccccc3sc12`: in assay [2], the Effect was >12 days and 10 days. For the same compound, the Control in [35] is given as 56%; in assay [36], 40%; in assay [37], 100%; in assay [39] it was 22%. Further, the T/C in assay [32] is recorded as 134%; in assay [34] it was 117%; in assay [38], 99%.

(Values after ChEMBL document CHEMBL1124248, “Preparation and antischistosomal and antitumor activity of hycanthone and some of its congeners. Evidence for the mode of action of hycanthone” (1988).)
